Reference: ChEMBL document CHEMBL3243953, “5-Aryl-1,5-dihydro-2H-1,4-benzodiazepin-2-one derivatives as antianxiety agents” (J Med Chem, 1977)

Key:
[1] = Acute toxicity in po dosed mouse; type: organism-based; conditions: in vivo
Summary of the method: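 Mice dosed orally; acute toxicity expressed as LD50 (mg/kg), calculated by the Bliss method.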

Mus musculus [2] = assay: Anticonvulsant activity in po dosed mouse by maximal electroshock test; type: functional
Summary of the method: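 Maximal electroshock test in mice after oral dosing, used as a measure of anticonvulsant activity; ED50 (mg/kg) reported.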

Mus musculus [3] = assay: Anticonvulsant activity in po dosed mouse assessed as inhibition of pentylene-tetrazole-induced convulsion; type: functional
Summary of the method: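 Antagonism of pentylenetetrazole-induced convulsions in orally dosed mice, used as a measure of tranquilizing activity; ED50 (mg/kg) reported.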

Mus musculus [4] = assay: Muscle relaxant activity in po dosed mouse assessed as muscle relaxation by rotarod test; type: functional
Summary of the method: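 Rotarod performance test in mice after oral dosing, used as a measure of muscle relaxant activity; result expressed as ED50 (mg/kg).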

| SMILES | LD50 [1] [mg/kg] | ED50 (Mus musculus [2]) [mg/kg] | ED50 (Mus musculus [3]) [mg/kg] | ED50 (Mus musculus [4]) [mg/kg] |
| --- | --- | --- | --- | --- |
| O=C1Nc2ccc(Cl)cc2C(c2ccccc2)=NC1OCCO (stereo unspecified) | > 1000 | > 100 | 36 | > 100 |
| CNC1=NC(c2ccccc2)c2cc([N+](=O)[O-])ccc2N(C)C1=O (stereo unspecified) | > 1000 | > 100 | > 100 | > 100 |
| CC(=O)OC1(c2ccccc2)c2cc([N+](=O)[O-])ccc2NC(=O)CN1[N+](=O)[O-] (stereo unspecified) | > 1000 | > 100 | 58 | > 100 |
| O=C1Nc2ccc(Cl)cc2C(c2ccccc2)=NC1OCCCl (stereo unspecified) | > 1000 | > 100 | 13 | > 100 |
| O=C1Nc2ccc([N+](=O)[O-])cc2C(c2ccccc2)=NC1OCCO (stereo unspecified) | > 1000 | > 100 | 9.2 | > 100 |
| O=C1Nc2ccc([N+](=O)[O-])cc2C(c2ccccc2)=NC1OCCCl (stereo unspecified) | > 1000 | > 100 | 9.2 | > 100 |
| COC1(c2ccccc2)N=CC(=O)Nc2ccc([N+](=O)[O-])cc21 (stereo unspecified) | > 1000 | > 100 | 1.4 | 19.1 |
| COC1(c2ccccc2)c2cc(Cl)ccc2NC(=O)CN1[N+](=O)[O-] (stereo unspecified) | > 1000 | > 100 | > 100 | > 100 |
| N#CC1N=C(c2ccccc2)c2cc([N+](=O)[O-])ccc2NC1=O (stereo unspecified) | > 1000 | > 100 | > 100 | > 100 |
| NC1N=C(c2ccccc2)c2cc(Cl)ccc2NC1=O (stereo unspecified) | > 1000 | > 100 | 85 | > 100 |
| O=C1Nc2ccc(Cl)cc2C(c2ccccc2)=NC1NO (stereo unspecified) | > 1000 | > 100 | 32 | > 100 |
| COC1(c2ccccc2)N=CC(=O)N(C)c2ccc(Cl)cc21 (stereo unspecified) | > 1000 | 53 | 0.7 | 27.5 |
| COC1(c2ccccc2)N=CC(=O)N(C)c2ccc([N+](=O)[O-])cc21 (stereo unspecified) | 750 | 76 | 0.7 | 5.2 |
| CN1C(=O)CN=C(c2ccccc2)c2cc(Cl)ccc21 [DIAZEPAM] |  | 62.2 | 1.2 | 14.4 |
| COC1(c2ccccc2)c2cc(Cl)ccc2N(C)C(=O)CN1[N+](=O)[O-] (stereo unspecified) | > 1000 | > 100 | > 100 | > 100 |
| N#CC1N=C(c2ccccc2)c2cc(Cl)ccc2NC1=O (stereo unspecified) | > 1000 | > 100 | 14 | > 100 |
| COC1(c2ccccc2)c2cc([N+](=O)[O-])ccc2NC(=O)CN1[N+](=O)[O-] (stereo unspecified) | > 1000 | > 100 | 13 | > 100 |
| COC1(c2ccccc2)N=CC(=O)Nc2ccc(Cl)cc21 (stereo unspecified) | > 1000 | > 100 | 1.6 | 28.1 |
